ChEMBL document CHEMBL4052595, “Application of Residual Dipolar Couplings and Selective Quantitative NOE to Establish the Structures of Tetranortriterpenoids from Xylocarpus rumphii” (J Nat Prod, 2017)
The source made the active and inactive calls.

Tests used:
Assay type in all cases: functional, cell-based
BT-549 = experiment: Growth inhibition of human BT549 cells at 10^-5 M incubated for 48 hrs by sulforhodamine B assay
Outline: (§1)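 Run in the NCI59 one-dose cell-line screen, with each compound tested at a single concentration of 1 × 10−5 M.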

T47D = experiment: Growth inhibition of human T47D cells at 10^-5 M incubated for 48 hrs by sulforhodamine B assay
Outline: (§2)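 Tested at a single concentration of 1 × 10−5 M as part of the NCI59 cell-line one-dose screen.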

Hs-578T = experiment: Growth inhibition of human Hs 578T cells at 10^-5 M incubated for 48 hrs by sulforhodamine B assay; outline: as §1
MCF7 = experiment: Growth inhibition of human MCF7 cells at 10^-5 M incubated for 48 hrs by sulforhodamine B assay; outline: as §1
MDA-MB-231 = experiment: Growth inhibition of human MDA-MB-231 cells at 10^-5 M incubated for 48 hrs by sulforhodamine B assay; outline: as §1
DU-145 = experiment: Growth inhibition of human DU145 cells at 10^-5 M incubated for 48 hrs by sulforhodamine B assay; outline: as §1
UO-31 = experiment: Growth inhibition of human UO31 cells at 10^-5 M incubated for 48 hrs by sulforhodamine B assay; outline: as §2
PC-3 = experiment: Growth inhibition of human PC3 cells at 10^-5 M incubated for 48 hrs by sulforhodamine B assay; outline: as §1
SN12C = experiment: Growth inhibition of human SN12C cells at 10^-5 M incubated for 48 hrs by sulforhodamine B assay; outline: as §1
TK-10 = experiment: Growth inhibition of human TK10 cells at 10^-5 M incubated for 48 hrs by sulforhodamine B assay; outline: as §2
RXF 393 = experiment: Growth inhibition of human RXF393 cells at 10^-5 M incubated for 48 hrs by sulforhodamine B assay; outline: as §1
ACHN = experiment: Growth inhibition of human ACHN cells at 10^-5 M incubated for 48 hrs by sulforhodamine B assay; outline: as §1
CAKI-1 = experiment: Growth inhibition of human Caki1 cells at 10^-5 M incubated for 48 hrs by sulforhodamine B assay; outline: as §1
A498 = experiment: Growth inhibition of human A498 cells at 10^-5 M incubated for 48 hrs by sulforhodamine B assay; outline: as §1
786-0 = experiment: Growth inhibition of human 786-0 cells at 10^-5 M incubated for 48 hrs by sulforhodamine B assay; outline: as §1
NCI/ADR-RES = experiment: Growth inhibition of human NCI/ADR-RES cells at 10^-5 M incubated for 48 hrs by sulforhodamine B assay; outline: as §1
SK-OV-3 = experiment: Growth inhibition of human SKOV3 cells at 10^-5 M incubated for 48 hrs by sulforhodamine B assay; outline: as §1
OVCAR-8 = experiment: Growth inhibition of human OVCAR8 cells at 10^-5 M incubated for 48 hrs by sulforhodamine B assay; outline: as §1
OVCAR-4 = experiment: Growth inhibition of human OVCAR4 cells at 10^-5 M incubated for 48 hrs by sulforhodamine B assay; outline: as §1
OVCAR-5 = experiment: Growth inhibition of human OVCAR5 cells at 10^-5 M incubated for 48 hrs by sulforhodamine B assay; outline: as §1
IGROV-1 = experiment: Growth inhibition of human IGROV1 cells at 10^-5 M incubated for 48 hrs by sulforhodamine B assay; outline: as §1
OVCAR-3 = experiment: Growth inhibition of human OVCAR3 cells at 10^-5 M incubated for 48 hrs by sulforhodamine B assay; outline: as §1
UACC-62 = experiment: Growth inhibition of human UACC62 cells at 10^-5 M incubated for 48 hrs by sulforhodamine B assay; outline: as §2
SK-MEL-5 = experiment: Growth inhibition of human SK-MEL-5 cells at 10^-5 M incubated for 48 hrs by sulforhodamine B assay; outline: as §1
UACC-257 = experiment: Growth inhibition of human UACC257 cells at 10^-5 M incubated for 48 hrs by sulforhodamine B assay; outline: as §2
SK-MEL-28 = experiment: Growth inhibition of human SK-MEL-28 cells at 10^-5 M incubated for 48 hrs by sulforhodamine B assay; outline: as §1
MDA-MB-435 = experiment: Growth inhibition of human MDA-MB-435 cells at 10^-5 M incubated for 48 hrs by sulforhodamine B assay; outline: as §1
SK-MEL-2 = experiment: Growth inhibition of human SK-MEL-2 cells at 10^-5 M incubated for 48 hrs by sulforhodamine B assay; outline: as §1
M14 = experiment: Growth inhibition of human M14 cells at 10^-5 M incubated for 48 hrs by sulforhodamine B assay; outline: as §1
U-251 = experiment: Growth inhibition of human U251 cells at 10^-5 M incubated for 48 hrs by sulforhodamine B assay; outline: as §2
LOX IMVI = experiment: Growth inhibition of human LOXIMVI cells at 10^-5 M incubated for 48 hrs by sulforhodamine B assay; outline: as §1
SNB-19 = experiment: Growth inhibition of human SNB19 cells at 10^-5 M incubated for 48 hrs by sulforhodamine B assay; outline: as §1
SNB-75 = experiment: Growth inhibition of human SNB75 cells at 10^-5 M incubated for 48 hrs by sulforhodamine B assay; outline: as §1
SF-539 = experiment: Growth inhibition of human SF539 cells at 10^-5 M incubated for 48 hrs by sulforhodamine B assay; outline: as §1
SF-268 = experiment: Growth inhibition of human SF268 cells at 10^-5 M incubated for 48 hrs by sulforhodamine B assay; outline: as §1
SF-295 = experiment: Growth inhibition of human SF295 cells at 10^-5 M incubated for 48 hrs by sulforhodamine B assay; outline: as §1
SW-620 = experiment: Growth inhibition of human SW620 cells at 10^-5 M incubated for 48 hrs by sulforhodamine B assay; outline: as §2
HT-29 = experiment: Growth inhibition of human HT-29 cells at 10^-5 M incubated for 48 hrs by sulforhodamine B assay; outline: as §1
KM12 = experiment: Growth inhibition of human KM12 cells at 10^-5 M incubated for 48 hrs by sulforhodamine B assay; outline: as §1
HCT-116 = experiment: Growth inhibition of human HCT116 cells at 10^-5 M incubated for 48 hrs by sulforhodamine B assay; outline: as §1
HCT-15 = experiment: Growth inhibition of human HCT15 cells at 10^-5 M incubated for 48 hrs by sulforhodamine B assay; outline: as §1
HCC 2998 = experiment: Growth inhibition of human HCC2998 cells at 10^-5 M incubated for 48 hrs by sulforhodamine B assay; outline: as §1
NCI-H522 = experiment: Growth inhibition of human NCI-H522 cells at 10^-5 M incubated for 48 hrs by sulforhodamine B assay; outline: as §1
COLO 205 = experiment: Growth inhibition of human COLO205 cells at 10^-5 M incubated for 48 hrs by sulforhodamine B assay; outline: as §1
NCI-H460 = experiment: Growth inhibition of human NCI-H460 cells at 10^-5 M incubated for 48 hrs by sulforhodamine B assay; outline: as §1
NCI-H23 = experiment: Growth inhibition of human NCI-H23 cells at 10^-5 M incubated for 48 hrs by sulforhodamine B assay; outline: as §1
NCI-H322M = experiment: Growth inhibition of human NCI-H322M cells at 10^-5 M incubated for 48 hrs by sulforhodamine B assay; outline: as §1
NCI-H226 = experiment: Growth inhibition of human NCI-H226 cells at 10^-5 M incubated for 48 hrs by sulforhodamine B assay; outline: as §1
HOP-62 = experiment: Growth inhibition of human HOP62 cells at 10^-5 M incubated for 48 hrs by sulforhodamine B assay; outline: as §1
HOP-92 = experiment: Growth inhibition of human HOP92 cells at 10^-5 M incubated for 48 hrs by sulforhodamine B assay; outline: as §1
A549 = experiment: Growth inhibition of human A549/ATCC cells at 10^-5 M incubated for 48 hrs by sulforhodamine B assay; outline: as §1
EKVX = experiment: Growth inhibition of human EKVX cells at 10^-5 M incubated for 48 hrs by sulforhodamine B assay; outline: as §1
SR = experiment: Growth inhibition of human SR cells at 10^-5 M incubated for 48 hrs by sulforhodamine B assay; outline: as §1
MOLT-4 = experiment: Growth inhibition of human MOLT4 cells at 10^-5 M incubated for 48 hrs by sulforhodamine B assay; outline: as §1
RPMI-8226 = experiment: Growth inhibition of human RPMI8226 cells at 10^-5 M incubated for 48 hrs by sulforhodamine B assay; outline: as §1
K562 = experiment: Growth inhibition of human K562 cells at 10^-5 M incubated for 48 hrs by sulforhodamine B assay; outline: as §1
CCRF-CEM = experiment: Growth inhibition of human CCRF-CEM cells at 10^-5 M incubated for 48 hrs by sulforhodamine B assay; outline: as §1
HL-60(TB) = experiment: Growth inhibition of human HL-60(TB) cells at 10^-5 M incubated for 48 hrs by sulforhodamine B assay
Outline: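 Run in the NCI59 cell-line one-dose screen, with each compound tested at a single concentration of 1 × 10−5 M.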

Measured: growth inhibition (GI)

CC[C@H](C)C(=O)O[C@@H]1[C@H]2C(=O)[C@](C)([C@H]3CC[C@@]4(C)[C@H](c5ccoc5)OC(=O)C[C@]45O[C@]35[C@@H]2OC(=O)C(C)C)[C@@H](CC(=O)OC)C1(C)C
inactive: BT-549 | T47D | Hs-578T | MCF7 | MDA-MB-231 | DU-145 | UO-31 | PC-3 | SN12C | TK-10 | RXF 393 | ACHN | CAKI-1 | A498 | 786-0 | NCI/ADR-RES | SK-OV-3 | OVCAR-8 | OVCAR-4 | OVCAR-5 | IGROV-1 | OVCAR-3 | UACC-62 | SK-MEL-5 | UACC-257 | SK-MEL-28 | MDA-MB-435 | SK-MEL-2 | M14 | U-251 | LOX IMVI | SNB-19 | SNB-75 | SF-539 | SF-268 | SF-295 | SW-620 | HT-29 | KM12 | HCT-116 | HCT-15 | HCC 2998 | NCI-H522 | COLO 205 | NCI-H460 | NCI-H23 | NCI-H322M | NCI-H226 | HOP-62 | HOP-92 | A549 | EKVX | SR | MOLT-4 | RPMI-8226 | K562 | CCRF-CEM | HL-60(TB)
